High-throughput results (PubChem BioAssay)
NPY Y1 blocker = antagonists of human neuropeptide Y receptor Y1; inhibition, % at 3.6 µM; actives 1% (n = 200,000); P25929; HEK293-CNG Y1 cells, membrane potential fluorescence; NPY at EC95, then isoproterenol;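 active means inhibition above the campaign mean inhibition of all tested compounds plus 3 SD, cut at about 20% in these data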;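 further: 0% = DMSO wells given NPY plus isoproterenol and 100% = isoproterenol alone without NPY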
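Test system: HEK293 cells co-expressing NPY Y1 receptor and cyclic-nucleotide gated channel; Also added: NPY (25 nM), isoproterenol (1 µM), Ro 20-1724 (25 µM); Compound dosing: one concentration, 3.6 µM, in 0.4% DMSO; Timing: dye 3 h, compound 60 min room temperature, stimulation 45 min; Technique: Membrane-potential fluorescent dye readout.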
NPY Y2 blocker = NPY-Y2 (human) receptor antagonism. P49146. actives 0.99% (n = 140,000). NPY-Y2 expressing cells, antagonist mode. inhibition, % at 2.7 µM. AID 793; in the data active means inhibition above about 17%;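 further: 0% = vehicle with agonist challenge and 100% = reference antagonist with challenge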
Target sequence (P49146 whole entry, looked up): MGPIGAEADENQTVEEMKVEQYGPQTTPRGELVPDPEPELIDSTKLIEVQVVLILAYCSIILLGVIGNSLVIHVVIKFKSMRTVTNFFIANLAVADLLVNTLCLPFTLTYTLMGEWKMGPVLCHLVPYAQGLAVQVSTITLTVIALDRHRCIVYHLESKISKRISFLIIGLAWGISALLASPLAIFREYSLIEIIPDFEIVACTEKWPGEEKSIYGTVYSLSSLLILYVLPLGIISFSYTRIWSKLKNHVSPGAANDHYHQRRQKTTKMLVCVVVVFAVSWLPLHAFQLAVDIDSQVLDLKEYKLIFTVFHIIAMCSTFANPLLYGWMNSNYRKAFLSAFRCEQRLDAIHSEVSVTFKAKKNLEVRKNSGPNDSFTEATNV
NPY2 pot ag = potentiates or activates human NPY-Y2 receptor | activation, % at 3.6 µM | actives 0.45% (n = 220,000) | AID 1359 | cells expressing NPY-Y2, potentiator/agonist read-out; in the data active means activation above about 27%;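 further: cells stimulated with NPY near EC25 plus isoproterenol at EC100; 0% = vehicle plus submaximal agonist and 100% = vehicle plus saturating agonist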
NPY-Y1 PAM-ag = human NPY-Y1 potentiation or agonism, primary screen. AID 1304. NPY-Y1 expressing cells, potentiator/agonist activation. P25929. activation, % at 3.6 µM. actives 0.37% (n = 220,000); in the data active means activation above about 33%, passing the limit was not always enough;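 further: cells stimulated with NPY at EC10 then isoproterenol at EC100; 0% = low agonist plus stimulus and 100% = saturating agonist plus stimulus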
TbHK1 inh = T. brucei hexokinase 1 inhibition; recombinant TbHK1, G6PDH-coupled NADH A340; inhibition, % at 10 µM; actives 0.11% (n = 220,000);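 active means inhibition of 50% or more in the single-dose primary screen; inactive means inhibition below 50%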
Calpain2 inh = blocks pig calpain II enzyme activity; purified calpain II, fluorogenic peptide substrate, 30 min; inhibition, % at 16 µM; actives 0.37% (n = 220,000);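 active means inhibition above about 50%, limit read from the data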
NPY1 antag ctr = human NPY-Y1 antagonism in NPY-Y2 counter-screen; inhibition, % at 3.6 µM; actives 19% (n = 710); shares compounds with NPY Y2 blocker; cell-based NPY-Y1 antagonism counterscreen; in the data active means inhibition above about 20%;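 further: cells challenged with NPY then isoproterenol with cAMP sensed through a CNG channel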
NPY-Y2 ant conf = human NPY-Y2 antagonism, confirmation | actives 32% (n = 710) | shares compounds with NPY Y2 blocker | HEK293 NPY-Y2 CNG channel, membrane potential fluorescence | inhibition, % at 2.8 µM;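 active means mean inhibition of triplicate wells above the hit cutoff set in the primary screen, cut at about 17% in these data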;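 further: 0% = DMSO with NPY challenge and 100% = BIIE0246 high control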
An asterisk follows results filed as active; i = inactive; nt = no result given. An excerpt weighted towards active compounds, which were near 2.3% of everything screened.

SMILES	NPY Y1 blocker	NPY Y2 blocker	NPY2 pot ag	NPY-Y1 PAM-ag	TbHK1 inh	Calpain2 inh	NPY1 antag ctr	NPY-Y2 ant conf
CCOC(=O)C1(CC2CCCCO2)CCN(Cc2nccn2-c2cccc(C)c2)CC1 (configuration not stated)	8	nt	-4	1	-3	8	nt	nt
O=C(COC(=O)c1cc(NS(=O)(=O)c2cccs2)ccc1O)Nc1ccccc1	nt	nt	3	12	2	5	nt	nt
Cc1cc(Cl)nc(-n2nc(C)cc2C)n1	nt	nt	-16	16	-3	-14	nt	nt
Cc1nc2c(C(=O)N3CCCC3)cnn2c(C)c1Cc1c(F)cccc1Cl	5	4	-2	6	-15	-124	nt	nt
O=C(NCc1ccc2c(c1)OCO2)c1cc(-c2ccccc2Cl)on1	12	22*	-55	-14	2	29	18	13
O=C(/C=C/c1cnc2ccccc2n1)NC12CC3CC(CC(C3)C1)C2	5	2	-13	-14	-17	18	nt	nt
CCCCNC(=O)NNC(=O)COc1cccc(C)c1C	3	4	5	0	3	-11	nt	nt
CN(C)S(=O)(=O)Oc1cccc(C(=O)Nc2ccccc2Cl)c1	-2	2	6	-7	2	-4	nt	nt
O=C(CSc1ncn(-c2ccccc2)n1)Nc1ccc2c(c1)OCCO2	5	18*	-3	-24	4	17	27*	24*
Cc1ccc2c(CC(=O)NCCc3ccc(S(N)(=O)=O)cc3)coc2c1	nt	nt	16	13	5	-4	nt	nt
CCC(c1nnnn1CCc1ccccc1)N(Cc1ccco1)Cc1cc2cc(C)cc(C)c2[nH]c1=O (configuration not stated)	20	17*	-20	-21	-5	nt	8	10
O=C(Cn1cnc2c(nnn2Cc2ccc(F)cc2)c1=O)OCc1ccccc1	-3	4	11	-2	5	12	nt	nt
Cc1ccc(OCCNc2ccc(C(F)(F)F)cc2[N+](=O)[O-])cc1	0	21*	1	19	-9	17	20	17
CN1CCC(Oc2ccccc2Sc2ccccc2)CC1	14	18*	2	-43	5	-1	15	22*
CCC(c1nnnn1Cc1ccc2c(c1)OCO2)N1CCN(c2ccc(F)cc2)CC1 (configuration not stated)	15	19*	9	1	1	31	8	8
O=C(NC(c1ccccc1)c1ccccc1)C1(c2cccs2)CCOCC1	15	18*	-3	5	0	15	6	5
O=c1ccc2ccc(OCc3nnc(-c4ccccc4Br)o3)cc2o1	6	13	-6	-31	8	-53	nt	nt
O=C1CSC(c2ccccn2)N1c1ccc(Br)cc1 (configuration not stated)	4	nt	17	5	-1	-25	nt	nt
Cn1c(N)c(C(=O)COC(=O)C2CCCC2)c(=O)n(C)c1=O	2	nt	-5	18	-6	17	nt	nt
COc1cccc(C(=O)Oc2cc3c4c(c2)C(C)=CC(C)(C)N4C(=O)C3=O)c1	16	46*	-31	-77	1	10	50*	82*
CCCSc1cc(=O)n(-c2ccccc2)nc1C(=O)OCC	3	19*	7	-8	-9	2	2	1
COC(=O)c1ccccc1NC(=O)Cn1c(-c2nonc2N)nc2ccccc21	20	39*	-13	-43	-2	-38	19	24*
Cc1c(Cl)cnc(NC(=O)COC(=O)c2cccc(S(=O)(=O)N3c4ccccc4CC3C)c2)c1Cl (configuration not stated)	-1	0	1	25	29	-28	nt	nt
Cc1cc(/C=N/n2cnnc2)c(C)n1-c1ccc(OCc2ccc(Cl)cc2Cl)cc1	8	22*	-9	-58	-6	-33	21*	24*
COc1cccc(/C=C/C(=O)Nc2ccc(OC)nc2)c1	0	0	-2	-4	8	15	nt	nt
SMILES	NPY Y1 blocker	NPY Y2 blocker	NPY2 pot ag	NPY-Y1 PAM-ag	TbHK1 inh	Calpain2 inh	NPY1 antag ctr	NPY-Y2 ant conf
Cn1ccnc1C1CCCCN1Cc1nc(Cc2ccccc2F)no1 (configuration not stated)	8	nt	-3	8	3	7	nt	nt
O=c1c2ccccc2nc2c3ccccc3c(NCCN3CCOCC3)nn12	14	20*	-18	-40	-19	-127	17	25*
CC(C)C(NC(=O)C(NC(=O)C1OC2OC(C)(C)OC2C2OC(C)(C)OC12)C(C)C)C(=O)O (configuration not stated)	-2	nt	4	12	-6	-9	nt	nt
CCOc1ccc(N(CC(=O)Nc2cc(C)ccc2C)S(=O)(=O)c2c(C)[nH]c(=O)[nH]c2=O)cc1	nt	nt	-24	-4	-4	8	nt	nt
CCOC(=O)CSC1=C(C#N)C(c2ccco2)C(C(=O)Nc2cccc(C(F)(F)F)c2)=C(C)N1 (configuration not stated)	5	18*	-47	-60	-11	7	15	19*
CCOC(=O)c1nn(-c2ccc(F)cc2)c2nc(-c3ccccc3)c(C#N)c(=O)n12	7	19*	-8	-11	-16	-207	11	8
CCC(=O)c1ccc(SC(=O)N(C)C)cc1O	nt	nt	-6	5	-23	1	nt	nt
COc1ccc(/C=C2\CCc3ccccc3C2=O)cc1Cn1nc(C)cc1C	8	18*	-10	9	-19	-6	9	4
CC(C)OC(=O)c1ccc(NC(=O)Cn2c(-c3nonc3N)nc3ccccc32)cc1	20	18*	-15	-44	-14	21	11	12
CS(=O)(=O)N1CCC(C(=O)N2CCN(C(c3ccccc3)c3ccccc3)CC2)CC1	-4	nt	-16	-2	-8	-6	nt	nt
COc1ccc(C(=O)C(CN2CCOCC2)c2ccccc2)cc1F (configuration not stated)	17	17*	-35	-10	-1	28	4	5
COc1ccc(N(CC(=O)N2CCc3ccccc32)S(=O)(=O)c2c(C)n[nH]c2C)cc1	-4	0	7	0	2	1	nt	nt
CCOC(=O)Cn1c(S(=O)(=O)Cc2ccccc2Cl)nc(-c2ccccc2)c1-c1ccccc1	12	24*	-22	-21	3	2	12	9
O=c1c2ccccc2nc(SCc2cccc(F)c2)n1Cc1ccco1	18	19*	-2	-21	9	17	9	13
COc1ccc(C(=O)Nc2cccc(OC(=O)c3ccc(C)c(C)c3)c2)cc1	11	17*	-15	-24	-6	6	23*	23*
CCC(c1nnnn1Cc1ccc2c(c1)OCO2)N1CCN(c2ccccc2)CC1 (configuration not stated)	20	18*	-41	-24	-3	16	13	8
CCOc1ccc(OCCSc2nnnn2C2CCCCC2)cc1	19	17*	-22	-21	1	15	9	14
